Assay [1] deals with Mus musculus. Put plainly: Survivors at day 30 when a dose of 50 mg/kg administered intravenously to P388 (iv) to L1210 leukemia mice model. Type of assay: functional.
The test system of assay [2] is Mus musculus. Put plainly: Weight change in g when a dose of 5 mg/kg administered intraperitoneally to P388 leukemia infected mice. The format is functional. Particulars: route intraperitoneal. The method, boiled down: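 P388 model with a single ip dose. Mice (10 per group) were inoculated ip at D0 with 10^6 P388 cells and given one ip drug dose at D1. Body-weight change (g), median survival day, T/C and survivors at D30 were recorded.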

In assay [3] the test system is Mus musculus. Put plainly: Antitumor activity against P388 cells at a dose of 20 mg/kg administered intraperitoneally to mice. The format is functional. To be noted: route intraperitoneal.
The test system of assay [4] is Mus musculus. Put plainly: Median survival day of L1210 (iv) to L1210 leukemia model when a dose of 20 mg/kg administered intravenously to mice. Type of assay: functional. The method, boiled down: (§1)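 L1210 leukaemia in CDF1 hybrid male or female mice, 10 per group. At D0, 10^5 viable cells were inoculated ip, followed by a single iv dose on D1. Median survival day was recorded, and T/C was calculated as treated/control median survival × 100.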

For assay [5], the system named is Mus musculus. As to the kind of experiment: Survivors at day 30 when a dose of 5 mg/kg administered to P388 leukemia infected when tested in 10 mice. The format is functional.
The subject of assay [6] is Mus musculus. Put plainly: Survivors at day 60 when a dose of 10 mg/kg to B16 melanoma infected when tested in 10 mice. Type of assay: functional.
Assay [7] relates to Mus musculus. Put plainly: Median survival day of B16 melanoma infected mice, when a dose of 10 mg/kg administered intraperitoneally. The format is functional. To be noted: route intraperitoneal. The method, boiled down:
(§2)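 B16 melanoma in hybrid BD F1 mice. At D0 each mouse was inoculated ip with 0.5 mL of homogenate made from 1 g of tumour in 10 mL of physiological serum. Compounds were given ip daily at the stated doses for 9 days (D1-9), with cis-platinum 0.5 mg/kg under the same schedule as positive control.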

The subject of assay [8] is Mus musculus. As to the kind of experiment: Survivors at day D32 when a dose of 50 mg/kg administered intravenously to mice (C38 adenocarcinoma cell lines) when tested in 10 mice. The format is functional. Particulars: route intravenous. The method, boiled down: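 Hybrid BDF1 mice, 10 per test, were implanted sc with a standard 3-mm³ fragment of C38 colon adenocarcinoma. Drug was given iv either on D1 alone or on D2 and D9. Animals were followed per NCI (Geran) protocol.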

Assay [9] deals with Mus musculus. As to the kind of experiment: […] in C38 adenocarcinoma cell line when a dose of 50 mg/kg administered intravenously in mice. The format is functional, MC-38. To be noted: route intravenous. The essentials: (§3)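 C38 colon adenocarcinoma in hybrid BD F1 mice, 10 per test. A standard 3-mm³ tumour fragment was implanted sc. Drugs were given iv at the stated doses on D1 or on D2 + D9, following the Geran et al. NCI protocol.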

The test system of assay [10] is Mus musculus. Put plainly: Median survival day of B16 melanoma infected mice, when a dose of 2.5 mg/kg administered intraperitoneally. Type of assay: functional. Particulars: route intraperitoneal. The essentials:
as §2

Assay [11] deals with Mus musculus. Put plainly: Weight change in g when a dose of 2.5 mg/kg administered intraperitoneally to B16 melanoma infected mice. The format is functional. Particulars: route intraperitoneal. The essentials:
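Hybrid BDF1 mice were inoculated ip at D0 with 0.5 mL of B16 melanoma homogenate (1 g tumor in 10 mL physiological serum). Drug was given ip daily on days 1-9, with cis-platinum 0.5 mg/kg as positive control on the same schedule.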

The test system of assay [12] is Mus musculus. Put plainly: Survivors at day D30 when a dose of 20 mg/kg administered intravenously to L1210 leukemia mice model; 0/10. The format is functional. To be noted: route intravenous.
For assay [13], the system named is Mus musculus. As to the kind of experiment: Survivors at day 60 when a dose of 10 mg/kg to B16 melanoma infected mice; 0/10.
Assay [14] concerns Mus musculus. As to the kind of experiment: Survivors at day 30 when a dose of 5 mg/kg to P388 leukemia model; 0/10. Type of assay: functional.
Assay [15] deals with Mus musculus. As to the kind of experiment: Weight change in g when a dose of 100 mg/kg intravenous administration to P388 leukemia mice model. Type of assay: functional. The essentials:
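Mice (10 per group) were inoculated ip at D0 with 10^6 P388 leukemia cells and given a single iv dose at D1. Read-outs were weight change (g), median survival day, T/C % versus controls and survivors at D30.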

Assay [16] has as its system Mus musculus. Put plainly: Median survival day in P388 leukemia mice model when a dose of 100 mg/kg administered intravenously. To be noted: route intravenous. Type of assay: functional. The method, boiled down:
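P388 leukaemia in CDF1 hybrid mice, 10 per group. At D0, 10^6 viable cells were inoculated ip, followed by a single iv dose on D1. Weight change, median survival day, T/C (treated/control median survival × 100) and survivors at D30 were recorded.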

Assay [17] deals with Mus musculus. As to the kind of experiment: Weight change in g when a dose of 40 mg/kg intravenous administration to L1210 leukemia mice model. Type of assay: functional. The essentials: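 Mice received 10^5 L1210 leukemia cells ip at D0, then a single iv drug dose at D1. Read-outs were weight change (g), median survival day, T/C % and survivors at D30.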
Assay [18] deals with Mus musculus. As to the kind of experiment: […] in C38 adenocarcinoma cell line when a dose of 75 mg/kg administered intravenously to mice. Type of assay: functional, MC-38. To be noted: route intravenous. The method, boiled down: as §3
For assay [19], the system named is Mus musculus. Put plainly: Median survival day of B16 melanoma infected mice when a dose of 10 mg/kg administered intraperitoneally. Type of assay: functional. To be noted: route intraperitoneal. The essentials: as §2
Assay [20] concerns Mus musculus. As to the kind of experiment: Antitumor activity against L1210 cells at a dose of 40 mg/kg administered intravenously to mice. The format is functional. To be noted: route intravenous. The method, boiled down: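 P388 (10^6 cells) or L1210 (10^5 cells) leukemia was inoculated ip in mice at D0, followed by a single iv drug treatment on D1. Weight change was recorded. T/C % = median survival day of treated / controls × 100; survivors noted at D30; 10-15 mice per group.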

The test system of assay [21] is Mus musculus. Put plainly: Median survival day in L1210 leukemia mice model when a dose of 40 mg/kg administered intravenously. The format is functional. To be noted: route intravenous. The method, boiled down:
as §1

Assay [22] relates to Mus musculus. As to the kind of experiment: Antitumor activity against C38 adenocarcinoma cells at a dose of 75 mg/kg administered intravenously to mice; tumor volume at D32 (T/C). To be noted: route intravenous. Type of assay: functional, MC-38. The essentials:
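Hybrid BD F1 mice, 10 per group, were implanted sc with a standard 3-mm3 C38 colon adenocarcinoma fragment. Drugs were given iv at the stated doses on D1 or on D2 + D9. Read-out was tumor size in treated versus control mice (T/C) at the day stated.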

Assay [23] deals with Mus musculus. Put plainly: Antitumor activity against P388 leukemia in mice at a dose of 20 mg/kg administered intraperitoneally for 5 days. To be noted: route intraperitoneal. The format is functional. The method, boiled down:
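CDF1 hybrid male or female mice, 10 per group, were inoculated ip with 10^6 viable P388 cells on day 0. Drugs in distilled water were given ip (0.1 mL/10 g body weight) daily D1-5. Vehicle, 5-fluorouracil and BD 84 were given the same way. T/C = median survival day of treated / controls × 100; T/C > 128% was significant; cures counted at D60.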

For assay [24], the system named is Mus musculus. As to the kind of experiment: Survivors at day 30 when a dose of 80 mg/kg to P388 leukemia model; 0/10. Type of assay: functional.
For assay [25], the system named is Mus musculus. Put plainly: Survivors at day 60 when a dose of 10 mg/kg to B16 melanoma infected mice; 4/10. The format is functional.
For assay [26], the system named is Mus musculus. Put plainly: Weight change in g when a dose of 30 mg/kg administered intraperitoneally to mice. The format is functional. Particulars: route intraperitoneal.
Assay [27] relates to Mus musculus. As to the kind of experiment: Median survival day in P388 leukemia model when a dose of 80 mg/kg administered intraperitoneally. Type of assay: functional. To be noted: route intraperitoneal. The method, boiled down:
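P388 leukaemia in CDF1 hybrid mice, 10 per group. At D0, 10^6 viable cells were inoculated ip, followed by a single ip dose of drug in distilled water on D1. Weight change, median survival day, T/C (treated/control median survival × 100) and survivors at D30 were recorded. Controls were 20 mice.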

For assay [28], the system named is Mus musculus. Put plainly: Survivors at day 60 when a dose of 30 mg/kg to B16 melanoma infected mice; 0/10. Type of assay: functional.

The structures appear in SMILES notation.

`Cc1cnc(NCCCN(C)C)c2c3cc(O)ccc3n(C)c12`: the Survivors in the assay with Mus musculus [1] came to 1; in the assay on Mus musculus [5], 0; with Mus musculus [6], 0; with Mus musculus [8], 10. Also, the Weight change with Mus musculus [2] is on record as -1.2 g; in the assay with Mus musculus [11], 0.1 g. In the assay on Mus musculus [3], this compound displayed a T/C of 164%. Moreover, the figures for the Median survival day with Mus musculus [4], in the assay on Mus musculus [7] and with Mus musculus [10] were 14, 11.75 and 32.6, respectively. In the assay with Mus musculus [9], this compound had a Median tumoral volume of 0 cm*3.

Regarding `CCN(CC)CCCNc1ncc(C)c2c1c1cc(O)ccc1n2C`, the Survivors in the assay with Mus musculus [12], in the assay with Mus musculus [13] and with Mus musculus [14] was 0 each time. The Weight change is -1.6 g with Mus musculus [15] and -0.2 g in the assay with Mus musculus [17]. Moreover, the Median survival day in the assay with Mus musculus [16] is listed as 24.3; in the assay with Mus musculus [19], 19.3; in the assay with Mus musculus [21], 13.3. The compound also showed a Median tumoral volume in the assay on Mus musculus [18] of 0.97 cm*3. The T/C in the assay with Mus musculus [20] was 149%. For the same compound, in the assay with Mus musculus [22], the Tumor volume is 13%.

In the assay on Mus musculus [23], `CCN(CC)CCCNc1[nH]cc(C)c2nc3ccc(O)cc3c1-2` had a T/C of 238%. In addition, the Survivors is 0 with Mus musculus [24], 4 in the assay on Mus musculus [25] and 0 in the assay with Mus musculus [28]. The compound further registered a Weight change in the assay with Mus musculus [26] of -1 g. Also, the Median survival day in the assay with Mus musculus [27] stood at 2.3.

In general, T/C refers to the ratio of treated to control.

Values taken from ChEMBL document CHEMBL1124035, “1-Amino-substituted 4-methyl-5H-pyrido[4,3-b]indoles (gamma-carbolines) as tricyclic analogues of ellipticines: a new class of antineoplastic agents” (1988).
